Sampled rows, rich in hits. Any-hit rate of the full collection: about 1.5%.
EBI2 block: blocks human EBI2 receptor beta-arrestin signaling; EBI2 beta-arrestin recruitment, luminescence, 7a,25-OHC stimulated; 0.81% of 360,000 active; inhibition, % at 5 µM; in the data active means inhibition above about 38%;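 further: enzyme fragment complementation signal reports receptor beta-arrestin coupling in cells; 0% = agonist plus DMSO wells and 100% = wells without agonist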
APJ antagonist: blocks the human apelin receptor APJ | P35414 | CHO-K1 APJ beta-arrestin complementation, luminescence | inhibition, % at 20 µM | 0.32% of 330,000 active | AID 2521;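 active means inhibition above about 40% at 20 µM, limit read from the data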;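 further: cells challenged with 10 nM apelin-13 agonist together with compound; plate controls were apelin-13 plus DMSO wells for no effect and DMSO wells lacking apelin-13 for full effect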
CCR6 antag: blocks CCL20-driven beta-arrestin recruitment at human CCR6. P51684. CHO-K1 CCR6 PathHunter beta-arrestin, luminescence, CCL20-stimulated. inhibition, % at 20 µM. 0.49% of 340,000 active. AID 493098;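 active means compounds whose inhibition of the agonist-driven luminescence signal at 20 µM reaches about 50%, limit read from the data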;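 further: cells stimulated with CCL20 at 14 nM final; plate controls were DMSO with CCL20 for no effect and DMSO without agonist for full effect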
Target sequence (P51684 whole entry, looked up): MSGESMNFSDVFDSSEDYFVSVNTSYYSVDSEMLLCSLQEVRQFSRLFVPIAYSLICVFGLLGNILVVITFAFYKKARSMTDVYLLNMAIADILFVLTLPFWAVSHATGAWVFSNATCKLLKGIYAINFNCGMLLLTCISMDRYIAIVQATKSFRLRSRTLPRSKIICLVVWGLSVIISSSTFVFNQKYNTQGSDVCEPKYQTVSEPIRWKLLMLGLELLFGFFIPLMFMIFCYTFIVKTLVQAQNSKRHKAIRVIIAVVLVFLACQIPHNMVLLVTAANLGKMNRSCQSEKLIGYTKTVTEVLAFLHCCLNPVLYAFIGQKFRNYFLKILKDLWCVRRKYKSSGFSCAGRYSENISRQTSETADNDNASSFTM
CXCR6 block: blocks human CXCR6 beta-arrestin recruitment | O00574 | CHO-K1 PathHunter CXCR6 beta-arrestin, luminescence | inhibition, % at 20 µM | 0.36% of 360,000 active; in the data active means inhibition above about 34%, passing the limit was not always enough;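 further: antagonist mode with CXCL16 agonist at 10 nM final; 0% = 10 nM CXCL16 with DMSO and 100% = unstimulated wells without agonist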
APJ ag: APJ receptor agonism. CHO-K1 APJ PathHunter beta-arrestin, luminescence; 0% DMSO wells, 100% apelin. activation, % at 20 µM. P35414. AID 2520. 0.11% of 330,000 active;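 active means activation more than six SD over the plate average, tested at 20 µM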;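 further: 0% = DMSO alone and 100% = apelin-13 at 10 nM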
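Assay system: CHO-K1 APJ beta-arrestin complementation cell line / Compound: single test compound dose, 20 µM final, 1% DMSO / Times: overnight seeding, 90 min compound at 25 °C, 1 h detection / Technique: beta-gal luminescence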
APJ antag conf: APJ receptor antagonism confirmation; APJ beta-arrestin recruitment, luminescence, antagonist mode; AID 2766; 66% of 950 active; shares compounds with APJ antagonist; inhibition, % at 20 µM; in the data active means inhibition above about 50%
An asterisk follows results filed as active; . = no result given.

SMILES	EBI2 block	APJ antagonist	CCR6 antag	CXCR6 block	APJ ag	APJ antag conf
O=C1Nc2ccc(F)cc2C12Nc1ccccc1-c1nnc(SCc3ccccc3Cl)nc1O2 (stereo unspecified)	19.3	52.7*	40.2	22.0	-4.5	74.5*
COC(=O)c1ccc(N/N=C/c2cc([N+](=O)[O-])cc(OC)c2O)cc1	13.4	59.3*	57.4*	41.6*	-8.1	85.0*
CN1C(=O)CSC1=Nc1cccc(Cl)c1	-0.5	12.0	9.0	7.7	-2.2	.
O=C1Nc2ccc(Br)cc2C1=Nc1ccc(-c2nnc3n2CCCCC3)cc1	.	49.3*	.	.	-19.4	126.1*
Cc1cc(C(=O)NNc2ccc(C)c(C)c2)no1	2.8	42.0*	21.8	17.0	-12.1	114.3*
CCOc1ccccc1N1CCN(C(=O)c2cccs2)CC1	-16.2	3.5	1.1	-3.2	-1.5	.
COc1cc(/C=C2/C(=O)N(c3cccc(Br)c3)N=C2C)cc(OC)c1O	28.3	53.7*	71.6*	58.7*	-9.6	82.2*
Cc1c(Cl)cccc1NC(=S)NNc1ncc(C(F)(F)F)cc1Cl	29.4	71.7*	87.1*	52.7*	-14.1	117.0*
O=C(CN1C(=O)C2CC=CCC2C1=O)OCC(=O)c1ccc(Cl)c([N+](=O)[O-])c1 (stereo unspecified)	14.5	78.9*	79.1*	58.2*	-31.6	149.1*
Cc1ccc(S(=O)(=O)Nc2nc3ccccc3nc2Nc2cccc(S(=O)(=O)N3CCCC3)c2)cc1	-17.6	73.7*	2.4	6.7	-0.6	1.0
COC(=O)CSc1cc(C(=O)c2nccn2C)c2ccccc2n1	3.1	3.5	14.0	-1.2	-1.3	.
Cc1cc(C)nc(N2N=C(C(F)(F)F)CC2=O)n1	-1.8	2.3	-5.3	-7.2	-0.4	.
N#Cc1nc(COc2ccc(F)cc2)oc1N1CCN(Cc2ccccc2)CC1	35.2	4.7	13.5	5.6	-5.4	.
CCN(CC)CCSc1nnc(Nc2ccccc2)n1-c1ccccc1	10.1	51.4*	-5.3	5.5	-1.8	19.6
O=C(Nc1nc2ccc(F)cc2s1)c1ccccn1	.	77.0*	65.1*	.	-11.1	68.2*
CCN1C(=O)C(=Cc2cccc(OC)c2Oc2ccc([N+](=O)[O-])cc2[N+](=O)[O-])SC1=S	14.0	50.2*	60.1*	42.5*	-7.2	70.6*
Cc1ccc(C)c(N(CC(=O)Nc2cc(Cl)ccc2Oc2ccccc2)S(C)(=O)=O)c1	39.0	15.3	20.1	1.5	-5.6	.
O=C(O)c1ccccc1N=Nc1c(O)[nH]c2ccc([N+](=O)[O-])cc12	10.8	41.9*	38.8	28.4	-3.8	52.8*
CCOC(=O)[C@H]1[C@H]2COc3ccccc3[C@@H]2N2C(=O)CN(CC3CCCO3)C(=O)[C@@]12C (stereo partly specified)	1.7	10.3	8.0	0.9	-4.2	.
CCN(CC)c1ccc(N=C2C(=O)Nc3ccccc32)cc1	-0.7	5.5	26.5	25.3	-1.5	.
Cc1cccc(C)c1NC(=O)CNC(=O)CCNC(=O)c1ccco1	-4.4	-10.2	-2.5	-1.1	-5.7	.
O=C(C(=O)N1CCN(C(=O)c2ccco2)CC1)c1cc2ccccc2o1	-7.7	.	.	.	.	.
O=C(COC(=O)c1cccs1)NCCc1ccc(F)cc1	-7.0	13.6	-4.8	4.9	4.8	.
Cc1ccc(NNC(=O)c2c(C)noc2C)cc1Cl	18.8	55.8*	14.0	3.9	-12.6	69.7*
CCCCS(=O)(=O)/C=C\C=C/S(=O)(=O)CCCC	50.7*	68.7*	81.4*	78.2*	-6.9	89.1*
SMILES	EBI2 block	APJ antagonist	CCR6 antag	CXCR6 block	APJ ag	APJ antag conf
CCC1=NN(C(=O)c2ccc(Cl)cc2)C(O)(c2ccccc2)C1 (stereo unspecified)	10.6	40.9*	48.5	32.9	-3.5	47.6
COc1cccc2sc(Nc3nc(-c4ccccn4)cs3)nc12	85.9*	52.4*	.	37.2	-7.1	23.5
O=C(c1ccc2c(c1)OCO2)N1CCN(S(=O)(=O)c2ccccc2)CC1	2.7	-39.3	-1.7	-14.8	-2.1	.
CC1CCN(S(=O)(=O)c2cc3c4c(c2)CCN4C(=O)CC3)CC1	-1.7	0.5	12.5	-9.0	-4.9	.
CCN(c1ccccc1)S(=O)(=O)c1ccc(Cl)c(NC(=O)CN2C(=O)NC3(CCCC3)C2=O)c1	16.2	40.7*	43.1	34.2	-4.5	65.6*
Cc1cccc(C)c1NC(=O)CNC(=O)Cn1nc(C)c(C)c(C#N)c1=O	1.2	3.9	-4.2	-21.1	0.1	.
CCOc1ccc(C2NC(=O)NC(C)=C2C(=O)OCc2ccccc2)cc1 (stereo unspecified)	2.1	9.1	-1.2	3.8	-1.2	.
Cc1ccc(NNC(=O)c2cc(C(C)(C)C)nn2Cc2ccccc2)cc1	15.6	41.0*	35.1	18.6	-10.5	102.6*
COc1ccc2c(c1)[C@H]1[C@H](CO2)[C@H](c2ccccc2)[C@]2(C)C(=O)N[C@@H](C)C(=O)N12	.	42.2*	.	.	-8.9	46.6
O=C(Nc1cccc2ccccc12)c1ccco1	6.5	.	.	3.7	.	.
COc1ccc(NC(=O)C[C@H]2C(=O)N(c3ccc(Br)cc3)C[C@@H]2c2ccc(OC)cc2)cc1	27.1	.	.	8.8	.	.
COc1ccc(/C=N\Nc2ccc([N+](=O)[O-])cc2)c(C(=O)O)c1OC	-4.3	46.6*	23.7	15.0	-4.8	59.9*
Cc1ccc(C2=NN3C(C(=O)c4ccccc4)Oc4ccccc4C3C2)cc1 (stereo unspecified)	17.5	45.6*	13.2	20.4	3.1	45.6
Oc1ccc(N=Nc2c(O)ccc3ccccc23)cc1	23.1	49.6*	53.9*	38.8	-10.6	71.3*
c1ccc(-c2nccc(-c3ccco3)n2)nc1	0.5	3.2	0.6	0.6	-0.8	.
COc1ccc(N=C2C(=O)Nc3ccc(C)c(Br)c32)cc1	32.4	89.4*	105.4*	82.2*	-18.6	158.6*
NS(=O)(=O)c1ccc(N=C2C(=O)Nc3ccccc32)cc1	7.7	18.0	-7.7	1.2	-2.9	.
CCN(Cc1ccncc1)C(=O)c1cc(COc2c(C)cccc2C)on1	-4.0	16.8	6.6	1.3	-2.5	.
CCOC(=O)C(C)Sc1ccc2nnc(CCNS(=O)(=O)c3ccccc3)n2n1 (stereo unspecified)	0.9	14.9	12.6	1.7	-3.7	.
O=C1C2CCCCC2C(=O)N1c1ccc(S(=O)(=O)Nc2ncccn2)cc1 (stereo unspecified)	-0.3	2.6	2.8	-10.3	1.4	.
O=C1Nc2ccccc2C1=Nc1cccc(Cl)c1	6.1	12.2	7.0	6.2	0.1	.
N#C/C(=C/c1cn(-c2ccccc2)nc1-c1cccc(OCc2ccccc2)c1)C(=O)NCCCn1ccnc1	29.2	1.8	15.7	9.0	-1.6	.

Screens deposited in PubChem by Sanford-Burnham Center for Chemical Genomics.
